In ChEMBL document CHEMBL1212901, “Dimethylaminopyridine derivatives of lupane triterpenoids are potent disruptors of mitochondrial structure and function” (2010):
Active and inactive are the calls of the source. No cut-off for these calls is given here.

Key:
WM3211 [1] = test: Induction of apoptosis in human WM3211 cells assessed as change in fluorescence intensity using TMRM labeling by flow cytometry; assay type: functional, cell-based
Summary of the method: (§1)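 Cells suspended at 30,000 cells/ml in culture medium and exposed to compound at the single top test concentration for 5 h. TMRM added to 100 nM final for a further 60 min, then analysed by flow cytometry without medium replacement. Fluorescence given as percent of the DMSO vehicle control for each line. Mean of three independent experiments, SEM.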

WM3211 [2] = test: Induction of apoptosis in human WM3211 cells assessed as mitochondrial depolarization upto 4 ug/ml by flow cytometry; assay type: functional, cell-based; summary of the method: as §1
[3] = Antiproliferative activity against human WM3211 cells after 3 days by SRB assay; assay type: functional; conditions: read-out: ED50 (the source's name)
Summary of the method: (§2)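 WM3211 or WM793 melanoma cells in high-glucose DMEM with 8% Fetal Clone III, 3.5% horse serum and 5 mM Glutamax. Seeded at 20,000 cells/ml and rested 24 h. Serial 1:1 dilutions from 2 mg/ml DMSO stocks, incubated 72 h. Vehicle 0.2% DMSO. Cells fixed and stained with 0.5% SRB, dye eluted in Tris pH 10, A540 read. ED50 is the 50%-of-vehicle value taken from mean curves of three independent experiments.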

[4] = Antiproliferative activity against human WM793 cells after 3 days by SRB assay; assay type: functional; conditions: read-out: ED50 (the source's name); summary of the method: as §2
WM3211 [5] = test: Induction of apoptosis in human WM3211 cells assessed as change in mitochondrial morphology upto 4 ug/ml by flow cytometry; assay type: functional, cell-based
WM793 [6] = test: Induction of apoptosis in human WM793 cells assessed as reduction in mitochondrial polarization upto 4 ug/ml by flow cytometry; assay type: functional, cell-based; summary of the method: as §1
WM3211 [7] = test: Induction of apoptosis in human WM3211 cells assessed as mitochondrial fragmentation upto 4 ug/ml by flow cytometry; assay type: functional, cell-based
WM793 [8] = test: Induction of apoptosis in human WM793 cells assessed as mitochondrial fragmentation upto 4 ug/ml by flow cytometry; assay type: functional, cell-based
WM793 [9] = test: Induction of apoptosis in human WM793 cells assessed as change in fluorescence intensity using TMRM labeling by flow cytometry; assay type: functional, cell-based; summary of the method: as §1
WM793 [10] = test: Induction of apoptosis in human WM793 cells assessed as vacuolization upto 4 ug/ml by flow cytometry; assay type: functional, cell-based
[11] = Antiproliferative activity against human WM3211 cells at 4 ug/ml after 3 days by SRB assay; assay type: functional
Summary of the method: (§3)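 SRB proliferation in WM3211 or WM793 cells at the top concentration of the dilution series, after three days of exposure. Cells seeded at 20,000 cells/ml, with compound added after 24 h recovery. Vehicle control 0.2% DMSO. Growth read as A540 of Tris-eluted SRB and expressed as percent of vehicle control.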

[12] = Antiproliferative activity against human WM793 cells at 4 ug/ml after 3 days by SRB assay; assay type: functional; summary of the method: as §3

SMILES	Activity (WM3211 [1])	Activity (WM3211 [2])	EC50 ([3]; Homo sapiens, WM3211, 72 h) [nM]	EC50 ([4]; Homo sapiens, WM793, 72 h) [nM]	Activity (WM3211 [5])	Activity (WM793 [6])	Activity (WM793 [9])	other results
C=C(C)[C@@H]1CC[C@]2(COC(=O)C(C)[n+]3ccc(N(C)C)cc3)CC[C@]3(C)[C@H](CC[C@@H]4[C@@]5(C)CC[C@H](O)C(C)(C)[C@@H]5CC[C@]43C)[C@@H]12 (stereo partly drawn)	Active	Active	800	2600	Active	–	–	–
C=C(C)[C@@H]1CC[C@]2(COC(=O)C(C)[n+]3ccc(N(C)C)cc3)CC[C@]3(C)[C@H](CC[C@@H]4[C@@]5(C)CC[C@H](OC(=O)C(C)[n+]6ccc(N(C)C)cc6)C(C)(C)[C@@H]5CC[C@]43C)[C@@H]12 (stereo partly drawn)	–	Active	500	500	–	Active	Active	Activity (WM3211 [7]): Active; Activity (WM793 [8]): Active
C=C(C[n+]1ccc(N(C)C)cc1)[C@@H]1CC[C@]2(C(=O)O)CC[C@]3(C)[C@H](CC[C@@H]4[C@@]5(C)CC[C@H](OC(=O)C[n+]6ccc(N(C)C)cc6)C(C)(C)[C@@H]5CC[C@]43C)[C@@H]12 [listing 1 of 3 here]	–	–	> 4400	> 4400	–	–	–	–
C=C(C)[C@@H]1CC[C@]2(COC(=O)C(CC)[n+]3ccc(N(C)C)cc3)CC[C@]3(C)[C@H](CC[C@@H]4[C@@]5(C)CC[C@H](OC(=O)C(CC)[n+]6ccc(N(C)C)cc6)C(C)(C)[C@@H]5CC[C@]43C)[C@@H]12 (stereo partly drawn)	–	Active	300	500	–	Active	Active	Activity (WM3211 [7]): Active; Activity (WM793 [8]): Active
C=C(C[n+]1ccc(N(C)C)cc1)[C@@H]1CC[C@]2(COC(=O)C(C)[n+]3ccc(N(C)C)cc3)CC[C@]3(C)[C@H](CC[C@@H]4[C@@]5(C)CC[C@H](OC(=O)C(C)[n+]6ccc(N(C)C)cc6)C(C)(C)[C@@H]5CC[C@]43C)[C@@H]12 (stereo partly drawn) [listing 1 of 3 here]	Active	inactive	–	–	inactive	–	Active	–
C=C(C[n+]1ccc(N(C)C)cc1)[C@@H]1CC[C@]2(COC(=O)C(C)[n+]3ccc(N(C)C)cc3)CC[C@]3(C)[C@H](CC[C@@H]4[C@@]5(C)CC[C@H](OC(=O)C(C)[n+]6ccc(N(C)C)cc6)C(C)(C)[C@@H]5CC[C@]43C)[C@@H]12 (stereo partly drawn) [listing 2 of 3 here]	–	–	–	–	–	–	–	EC50 [3]: > 3800 nM; EC50 [4]: > 3800 nM
C=C(C)[C@@H]1CC[C@]2(COC(=O)C[n+]3ccc(N(C)C)cc3)CC[C@]3(C)[C@H](CC[C@@H]4[C@@]5(C)CC[C@H](OC(=O)C[n+]6ccc(N(C)C)cc6)C(C)(C)[C@@H]5CC[C@]43C)[C@@H]12 [listing 1 of 3 here]	–	–	400	400	–	–	–	–
C=C(C[n+]1ccc(N(C)C)cc1)[C@@H]1CC[C@]2(COC(=O)C(C)[n+]3ccc(N(C)C)cc3)CC[C@]3(C)[C@H](CC[C@@H]4[C@@]5(C)CC[C@H](OC(=O)C(C)[n+]6ccc(N(C)C)cc6)C(C)(C)[C@@H]5CC[C@]43C)[C@@H]12 (stereo partly drawn) [listing 3 of 3 here]	–	–	> 3500	> 3500	–	–	–	–
C=C(C[n+]1ccc(N(C)C)cc1)[C@@H]1CC[C@]2(C(=O)O)CC[C@]3(C)[C@H](CC[C@@H]4[C@@]5(C)CC[C@H](OC(=O)C[n+]6ccc(N(C)C)cc6)C(C)(C)[C@@H]5CC[C@]43C)[C@@H]12 [listing 2 of 3 here]	–	–	–	–	–	–	–	EC50 [3]: > 4700 nM; EC50 [4]: > 4700 nM
C=C(C)[C@@H]1CC[C@]2(CO)CC[C@]3(C)[C@H](CC[C@@H]4[C@@]5(C)CC[C@H](OC(=O)C[n+]6ccc(N(C)C)cc6)C(C)(C)[C@@H]5CC[C@]43C)[C@@H]12 [listing 1 of 3 here]	–	–	600	2500	–	–	–	–
C=C(C)[C@@H]1CC[C@]2(CO)CC[C@]3(C)[C@H](CC[C@@H]4[C@@]5(C)CC[C@H](OC(=O)C[n+]6ccc(N(C)C)cc6)C(C)(C)[C@@H]5CC[C@]43C)[C@@H]12 [listing 2 of 3 here]	–	Active	–	–	Active	Active	–	Activity (WM793 [10]): Active
C=C(C[n+]1ccc(N(C)C)cc1)[C@@H]1CC[C@]2(C(=O)O)CC[C@]3(C)[C@H](CC[C@@H]4[C@@]5(C)CC[C@H](OC(=O)C[n+]6ccc(N(C)C)cc6)C(C)(C)[C@@H]5CC[C@]43C)[C@@H]12 [listing 3 of 3 here]	Active	inactive	–	–	inactive	–	Active	–
C=C(C)[C@@H]1CC[C@]2(C(=O)O)CC[C@]3(C)[C@H](CC[C@@H]4[C@@]5(C)CC[C@H](OC(=O)C[n+]6ccc(N(C)C)cc6)C(C)(C)[C@@H]5CC[C@]43C)[C@@H]12.[Br-]	Active	–	2600	5700	Active	–	Active	Activity [11]: 40%; Activity [12]: 40%
C=C(C[n+]1ccc(N(C)C)cc1)[C@@H]1CC[C@]2(C(=O)O)CC[C@]3(C)[C@H](CC[C@@H]4[C@@]5(C)CC[C@H](O)C(C)(C)[C@@H]5CC[C@]43C)[C@@H]12	Active	inactive	> 6100	> 6100	inactive	–	Active	–
C=C(C)[C@@H]1CC[C@]2(COC(=O)C[n+]3ccc(N(C)C)cc3)CC[C@]3(C)[C@H](CC[C@@H]4[C@@]5(C)CC[C@H](OC(=O)C[n+]6ccc(N(C)C)cc6)C(C)(C)[C@@H]5CC[C@]43C)[C@@H]12 [listing 2 of 3 here]	–	–	–	–	–	–	–	EC50 [3]: 500 nM; EC50 [4]: 500 nM
C=C(C)[C@@H]1CC[C@]2(COC(=O)C[n+]3ccc(N(C)C)cc3)CC[C@]3(C)[C@H](CC[C@@H]4[C@@]5(C)CC[C@H](OC(=O)C[n+]6ccc(N(C)C)cc6)C(C)(C)[C@@H]5CC[C@]43C)[C@@H]12 [listing 3 of 3 here]	–	Active	–	–	–	Active	Active	Activity (WM3211 [7]): Active; Activity (WM793 [8]): Active
C=C(C)[C@@H]1CC[C@]2(COC(=O)CCC[n+]3ccc(N(C)C)cc3)CC[C@]3(C)[C@H](CC[C@@H]4[C@@]5(C)CC[C@H](OC(=O)CCC[n+]6ccc(N(C)C)cc6)C(C)(C)[C@@H]5CC[C@]43C)[C@@H]12	Active	Active	700	1300	Active	Active	–	–
C=C(C)[C@@H]1CC[C@]2(COC(=O)CC[n+]3ccc(N(C)C)cc3)CC[C@]3(C)[C@H](CC[C@@H]4[C@@]5(C)CC[C@H](OC(=O)CC[n+]6ccc(N(C)C)cc6)C(C)(C)[C@@H]5CC[C@]43C)[C@@H]12	–	Active	600	800	–	Active	Active	Activity (WM3211 [7]): Active; Activity (WM793 [8]): Active
C=C(C)[C@@H]1CC[C@]2(CO)CC[C@]3(C)[C@H](CC[C@@H]4[C@@]5(C)CC[C@H](OC(=O)C[n+]6ccc(N(C)C)cc6)C(C)(C)[C@@H]5CC[C@]43C)[C@@H]12 [listing 3 of 3 here]	–	–	–	–	–	–	–	EC50 [3]: 300 nM; EC50 [4]: 1900 nM
